Calls of active or inactive are those of the source. No cut-off for these calls is given here.
Columns and labels:
[1] = test system: Hepatitis C virus; assay: Antiviral activity against HCV infected in human Huh7.5.1 cells at 100 nM treated through lipofection after 17 hrs of infection by luciferase assay; assay type: functional, organism-based; settings: Hepacivirus hominis, Huh-7
In short: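 Huh7.5.1 cells were infected with reporter HCVcc (FL-J6/JFH-5/C19Rluc2AUbi construct) without trypsinization. After 17 h, cells were transfected with oligodeoxynucleotide using a lipid reagent (10–1000 nM tested). Replication signal was normalized to cell number by WST-1 and expressed as % of a scrambled-sequence non-specific ODN control. Triplicate.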

[2] = test system: Hepatitis C virus; assay: Antiviral activity against HCV infected in human Huh7.5.1 cells assessed as reduction in viral replication treated through microporation 17 hrs prior to infection for 4 hrs measured after 20 hrs by luciferase assay relative to control; assay type: functional, Hepacivirus hominis, Huh-7; parameters: scale not given: the % may be the effect or the level left
In short: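 Huh7.5.1 cells electroporated (microporation) with ODNs at 10–1000 nM, then infected with HCVcc; replication read 20 h after infection. Triplicate runs; signal normalised to cell number by WST-1 and expressed as percent of scrambled-sequence non-specific ODN control.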

[3] = test system: Hepatitis C virus; assay: Cytotoxicity against HCV infected in human Huh7.5.1 cells treated through microporation for < 17 hrs prior to 4 hrs infection period measured after 20 hrs postinfection by luciferase assay; assay type: organism-based; settings: hepacivirus hominis, huh-7, 20 h
[4] = test system: Hepatitis C virus; assay: Antiviral activity against HCV infected in human Huh7.5.1 cells assessed as reduction in viral replication treated through microporation 17 hrs prior to infection for 4 hrs measured after 20 hrs by luciferase assay; assay type: functional, organism-based; settings: Hepacivirus hominis; Huh-7
In short: (§1)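 Huh7.5.1 cells were microporated with oligodeoxynucleotide (10–1000 nM) and infected with reporter HCVcc (FL-J6/JFH-5/C19Rluc2AUbi construct) about 17 h later. Viral replication was read 20 h after infection, normalized to cell number by WST-1, and expressed as % of a scrambled-sequence non-specific ODN control. Triplicate.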

[5] = test system: Hepatitis C virus; assay: Cytotoxicity against HCV infected in human Huh7.5.1 cells treated through microporation for 17 hrs prior to 4 hr infection period measured after 20 hrs postinfection by luciferase assay; assay type: organism-based; settings: hepacivirus hominis, huh-7, 20 h
[6] = test system: Hepatitis C virus; assay: Antiviral activity against HCV infected in human Huh7.5.1 cells assessed as reduction in viral replication at 100 nM treated through microporation 17 hrs prior to infection for 4 hrs measured after 20 hrs by luciferase assay; assay type: functional, organism-based; settings: Hepacivirus hominis, Huh-7; in short: as §1
[7] = test system: Hepatitis C virus; assay: Antiviral activity against HCV infected in human Huh7.5.1 cells at 1000 nM treated through lipofection after 17 hrs of infection by luciferase assay; assay type: functional, Hepacivirus hominis, Huh-7
In short: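 Huh7.5.1 cells first infected with HCVcc; after 17 h, ODNs transfected by lipid reagent at 10–1000 nM. Triplicate runs; signal normalised to cell number by WST-1 and expressed as percent of non-specific scrambled ODN control.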

[8] = test system: Internal ribosome entry site (IRES); assay: Inhibition of HCV IRES RNA fragment-mediated translation in human Huh7.5.1 cells treated through microporation 17 hrs prior to infection for 4 hrs measured after 20 hrs by luciferase reporter gene assay; assay type: cell-based; settings: Hepacivirus hominis; Huh-7
[9] = test system: Hepatitis C virus; assay: Antiviral activity against HCV in cell-free system at 100 nM; assay type: functional; settings: Hepacivirus hominis
[10] = test system: Internal ribosome entry site (IRES); assay: Inhibition of HCV IRES RNA fragment-mediated translation in human Huh7.5.1 cells treated through microporation 17 hrs prior to infection for 4 hrs measured after 20 hrs by reticulocyte based translation assay; assay type: cell-based; settings: Hepacivirus hominis; Huh-7
[11] = test system: Hepatitis C virus; assay: Antiviral activity against HCV infected in human Huh7.5.1 cells assessed as reduction in viral replication at 1000 nM treated through microporation 17 hrs prior to infection for 4 hrs measured after 20 hrs by luciferase assay; assay type: functional, organism-based; settings: Hepacivirus hominis, Huh-7; in short: as §1

Row | Structure (SMILES) | Activity [1] | Activity [2] [%] | Activity [3] | Activity [4] | Activity [5] | Activity [6] | Activity [7] [%] | Activity [8] | Activity [9] | Activity [10] | Activity [11]
1 | Cc1cn([C@@H]2O[C@H](COP(=O)(O)O[C@H]3[C@@H](O)[C@H](n4ccc(N)nc4=O)O[C@@H]3COP(=O)(O)O[C@H]3[C@@H](O)[C@H](n4cnc5c(N)ncnc54)O[C@@H]3COP(=O)(O)O[C@H]3[C@@H](O)[C@H](n4cc(C)c(=O)[nH]c4=O)O[C@@H]3COP(=O)(O)O[C@H]3[C@@H](O)[C@H](n4ccc(N)nc4=O)O[C@@H]3COP(=O)(O)O[C@@H]3[C@@H](COP(=O)(O)O[C@H]4[C@@H](O)[C@H](n5ccc(N)nc5=O)O[C@@H]4COP(=O)(O)O[C@H]4[C@@H](O)[C@H](n5cnc6c(N)ncnc65)O[C@@H]4COP(=O)(O)O[C@H]4[C@@H](O)[C@H](n5cnc6c(N)ncnc65)O[C@@H]4COP(=O)(O)O[C@H]4[C@@H](O)[C@H](n5ccc(N)nc5=O)O[C@@H]4COP(=O)(O)O[C@H]4[C@@H](O)[C@H](n5ccc(N)nc5=O)O[C@@H]4COP(=O)(O)O[C@H]4[C@@H](O)[C@H](n5ccc(N)nc5=O)O[C@@H]4COP(=O)(O)O[C@H]4C[C@H](n5cnc6c(N)ncnc65)O[C@@H]4COP(=O)(O)O)OC(n4cnc5c(N)ncnc54)[C@@H]3O)[C@@H](OP(=O)(O)OC[C@H]3O[C@@H](n4ccc(N)nc4=O)[C@H](O)[C@@H]3OP(=O)(O)OC[C@H]3O[C@@H](n4cnc5c(=O)[nH]c(N)nc54)[C@H](O)[C@@H]3OP(=O)(O)OC[C@H]3O[C@@H](n4cnc5c(=O)[nH]c(N)nc54)[C@H](O)[C@@H]3OP(=O)(O)OC[C@H]3O[C@@H](n4ccc(N)nc4=O)[C@H](O)[C@@H]3OP(=O)(O)O)[C@H]2O)c(=O)[nH]c1=O (stereo not given in full) | Active | 50 | Toxic | Dose-dependent effect | Non-toxic | Active | 50 | – | – | – | –
2 | Cc1cn([C@@H]2O[C@H](COP(=O)(O)O[C@H]3[C@@H](O)[C@H](n4ccc(N)nc4=O)O[C@@H]3COP(=O)(O)O[C@H]3C(O)[C@H](n4cnc5c(N)ncnc54)O[C@@H]3COP(=O)(O)O[C@H]3[C@@H](O)[C@H](n4ccc(N)nc4=O)O[C@@H]3COP(=O)(O)O[C@H]3[C@@H](O)[C@H](n4cnc5c(N)ncnc54)O[C@@H]3COP(=O)(O)O[C@H]3[C@@H](O)[C@H](n4cnc5c(N)ncnc54)O[C@@H]3COP(=O)(O)O[C@H]3[C@@H](O)[C@H](n4ccc(N)nc4=O)O[C@@H]3COP(=O)(O)O[C@H]3[C@@H](O)[C@H](n4ccc(N)nc4=O)O[C@@H]3COP(=O)(O)O[C@H]3C[C@H](n4ccc(N)nc4=O)O[C@@H]3COP(=O)(O)OCCCNC(=O)C(CCCc3c[nH]cn3)CCCc3c[nH]cn3)[C@@H](OP(=O)(O)OC[C@H]3O[C@@H](n4cnc5c(N)ncnc54)[C@H](O)[C@@H]3OP(=O)(O)OC[C@H]3O[C@@H](n4ccc(N)nc4=O)C(O)[C@@H]3OP(=O)(O)OC[C@H]3O[C@@H](n4cc(C)c(=O)[nH]c4=O)[C@H](O)[C@@H]3OP(=O)(O)OC[C@H]3O[C@@H](n4ccc(N)nc4=O)[C@H](O)[C@@H]3OP(=O)(O)OC[C@H]3O[C@@H](n4cnc5c(=O)[nH]c(N)nc54)[C@H](O)[C@@H]3OP(=O)(O)OC[C@H]3O[C@@H](n4cnc5c(=O)[nH]c(N)nc54)[C@H](O)[C@@H]3OP(=O)(O)OC[C@H]3O[C@@H](n4cnc(N)cc4=O)[C@H](O)[C@@H]3OP(=O)(O)O)[C@H]2O)c(=O)[nH]c1=O (stereo not given in full) | Active | – | – | – | Non-toxic | – | 50 | Active | inactive | Active | –
3 | Cc1cn([C@@H]2O[C@H](COP(=O)(O)O[C@H]3[C@@H](O)[C@H](n4ccc(N)nc4=O)O[C@@H]3COP(=O)(O)O[C@H]3[C@@H](O)[C@H](n4cnc5c(N)ncnc54)O[C@@H]3COP(=O)(O)O[C@H]3[C@@H](O)[C@H](n4cc(C)c(=O)[nH]c4=O)O[C@@H]3COP(=O)(O)O[C@H]3[C@@H](O)[C@H](n4ccc(N)nc4=O)O[C@@H]3COP(=O)(O)O[C@H]3[C@@H](O)[C@H](n4cnc5c(N)ncnc54)O[C@@H]3COP(=O)(O)O[C@H]3[C@@H](O)[C@H](n4ccc(N)nc4=O)O[C@@H]3COP(=O)(O)O[C@H]3[C@@H](O)[C@H](n4cnc5c(N)ncnc54)O[C@@H]3COP(=O)(O)O[C@H]3[C@@H](O)[C@H](n4cnc5c(N)ncnc54)O[C@@H]3COP(=O)(O)O[C@H]3[C@@H](O)[C@H](n4ccc(N)nc4=O)O[C@@H]3COP(=O)(O)O[C@H]3[C@@H](O)[C@H](n4ccc(N)nc4=O)O[C@@H]3COP(=O)(O)O[C@H]3[C@@H](O)[C@H](n4ccc(N)nc4=O)O[C@@H]3COP(=O)(O)O[C@H]3[C@@H](O)[C@H](n4cnc5c(N)ncnc54)O[C@@H]3CO)[C@@H](OP(=O)(O)OC[C@H]3O[C@@H](n4ccc(N)nc4=O)[C@H](O)[C@@H]3OP(=O)(O)OC[C@H]3O[C@@H](n4cnc5c(=O)[nH]c(N)nc54)[C@H](O)[C@@H]3OP(=O)(O)OC[C@H]3O[C@@H](n4cnc5c(=O)[nH]c(N)nc54)[C@H](O)[C@@H]3OP(=O)(O)OC[C@H]3O[C@@H](n4cnc(N)cc4=O)C[C@@H]3OP(=O)(O)OCCCNC(=O)CCc3c[nH]cn3)[C@H]2O)c(=O)[nH]c1=O | Active | 50 | Toxic | Dose-dependent effect | Non-toxic | Active | 50 | – | – | – | inactive
4 | Cc1cn([C@@H]2O[C@H](COP(=O)(O)O[C@H]3[C@@H](O)[C@H](n4ccc(N)nc4=O)O[C@@H]3COP(=O)(O)O[C@H]3[C@@H](O)[C@H](n4ccc(N)nc4=O)O[C@@H]3COP(=O)(O)O[C@H]3[C@@H](O)[C@H](n4ccc(N)nc4=O)O[C@@H]3COP(=O)(O)O[C@H]3[C@@H](O)[C@H](n4cnc5c(N)ncnc54)O[C@@H]3COP(=O)(O)O[C@H]3[C@@H](O)[C@H](n4cnc5c(N)ncnc54)O[C@@H]3COP(=O)(O)O[C@H]3[C@@H](O)[C@H](n4ccc(N)nc4=O)O[C@@H]3CO)[C@@H](OP(=O)(O)OC[C@H]3O[C@@H](n4cnc5c(N)ncnc54)[C@H](O)[C@@H]3OP(=O)(O)OC[C@H]3O[C@@H](n4cnc5c(=O)[nH]c(N)nc54)[C@H](O)[C@@H]3OP(=O)(O)OC[C@H]3O[C@@H](n4cc(C)c(=O)[nH]c4=O)[C@H](O)[C@@H]3OP(=O)(O)OC[C@H]3O[C@@H](n4cc(C)c(=O)[nH]c4=O)[C@H](O)[C@@H]3OP(=O)(O)OC[C@H]3O[C@@H](n4cc(C)c(=O)[nH]c4=O)[C@H](O)[C@@H]3OP(=O)(O)OC[C@H]3O[C@@H](n4cnc5c(=O)[nH]c(N)nc54)[C@H](O)[C@@H]3OP(=O)(O)OC[C@H]3O[C@@H](n4cc(C)c(=O)[nH]c4=O)[C@H](O)[C@@H]3OP(=O)(O)OC[C@H]3O[C@@H](n4ccc(N)nc4=O)[C@H](O)[C@@H]3O[PH](O)(O)OC[C@H]3O[C@@H](n4cnc5c(N)ncnc54)[C@H](O)[C@@H]3OP(=O)(O)OC[C@H]3O[C@@H](n4cnc5c(N)ncnc54)[C@H](O)[C@@H]3OP(=O)(O)O)[C@H]2O)c(=O)[nH]c1=O | – | – | – | – | Non-toxic | – | – | – | – | – | –
5 | Cc1cn([C@@H]2O[C@H](COP(=O)(O)O[C@H]3[C@@H](O)[C@H](n4ccc(N)nc4=O)O[C@@H]3COP(=O)(O)O[C@H]3[C@@H](O)[C@H](n4cnc5c(N)ncnc54)O[C@@H]3COP(=O)(O)O[C@H]3[C@@H](O)[C@H](n4cc(C)c(=O)[nH]c4=O)O[C@@H]3COP(=O)(O)O[C@H]3[C@@H](O)[C@H](n4ccc(N)nc4=O)O[C@@H]3COP(=O)(O)O[C@@H]3[C@@H](COP(=O)(O)O[C@H]4[C@@H](O)[C@H](n5ccc(N)nc5=O)O[C@@H]4COP(=O)(O)O[C@H]4[C@@H](O)[C@H](n5cnc6c(N)ncnc65)O[C@@H]4COP(=O)(O)O[C@H]4[C@@H](O)[C@H](n5cnc6c(N)ncnc65)O[C@@H]4COP(=O)(O)O[C@H]4[C@@H](O)[C@H](n5ccc(N)nc5=O)O[C@@H]4COP(=O)(O)O[C@H]4[C@@H](O)[C@H](n5ccc(N)nc5=O)O[C@@H]4COP(=O)(O)O[C@H]4[C@@H](O)[C@H](n5ccc(N)nc5=O)O[C@@H]4COP(=O)(O)O[C@H]4C[C@H](n5cnc6c(N)ncnc65)O[C@@H]4COP(=O)(O)OCCCNC(=O)CCc4c[nH]cn4)OC(n4cnc5c(N)ncnc54)[C@@H]3O)[C@@H](OP(=O)(O)OC[C@H]3O[C@@H](n4ccc(N)nc4=O)[C@H](O)[C@@H]3OP(=O)(O)OC[C@H]3O[C@@H](n4cnc5c(=O)[nH]c(N)nc54)[C@H](O)[C@@H]3OP(=O)(O)OC[C@H]3O[C@@H](n4cnc5c(=O)[nH]c(N)nc54)[C@H](O)[C@@H]3OP(=O)(O)OC[C@H]3O[C@@H](n4ccc(N)nc4=O)[C@H](O)[C@@H]3OP(=O)(O)O)[C@H]2O)c(=O)[nH]c1=O (stereo not given in full) | Active | 50 | Toxic | Dose-dependent effect | Non-toxic | Active | 50 | – | – | – | inactive
